Sampled rows, rich in hits. Any-hit rate of the full collection: about 3.7%.
KCNQ1 act = potentiators or activators of human KCNQ1 potassium channel; hit rate 0.35% among 310,000; B-score at 10 µM; P51787; CHO-K1 KCNQ1, thallium flux FluxOR fluorescence; stronger effect = higher value;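 active = fluorescence ratio B-score, a plate-corrected score, at least three library SD, with initial intensity B-score within 5 SD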
Target sequence (P51787 whole entry, looked up): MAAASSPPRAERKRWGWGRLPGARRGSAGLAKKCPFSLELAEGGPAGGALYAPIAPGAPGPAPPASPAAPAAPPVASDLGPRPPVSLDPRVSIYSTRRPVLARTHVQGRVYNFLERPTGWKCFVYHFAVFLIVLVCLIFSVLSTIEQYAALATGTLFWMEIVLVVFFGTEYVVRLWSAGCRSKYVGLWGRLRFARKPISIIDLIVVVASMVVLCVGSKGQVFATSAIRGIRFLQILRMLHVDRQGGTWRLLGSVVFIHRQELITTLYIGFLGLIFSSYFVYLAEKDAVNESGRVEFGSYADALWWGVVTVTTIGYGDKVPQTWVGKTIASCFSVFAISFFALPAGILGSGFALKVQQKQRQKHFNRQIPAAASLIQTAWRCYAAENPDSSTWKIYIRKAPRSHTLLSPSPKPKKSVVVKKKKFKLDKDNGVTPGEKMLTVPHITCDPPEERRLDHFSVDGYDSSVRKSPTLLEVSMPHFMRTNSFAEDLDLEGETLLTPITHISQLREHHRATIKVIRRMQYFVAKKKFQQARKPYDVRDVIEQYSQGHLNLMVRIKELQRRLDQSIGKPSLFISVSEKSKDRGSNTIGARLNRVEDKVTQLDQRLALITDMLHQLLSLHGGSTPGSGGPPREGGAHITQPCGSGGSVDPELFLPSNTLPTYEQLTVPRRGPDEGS
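assay system = KCNQ1-transfected CHO-K1 cells | medium = assay buffer with matched DMSO | probe or stimulus = depolarizing K+/Tl+ stimulus, K2SO4 and Tl2SO4 each 12.5 mM in 5x stock | dosing = single dose | incubation = dye 90 min, compound 20 min, room temperature | detection = kinetic FluxOR fluorescence, 10 s baseline plus 110 s post-stimulus | evaluation = ratio B score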
KCNK3 block = human KCNK3 channel inhibition, primary screen; O14649; CHO-KCNK3 thallium flux, FluxOR fluorescence; stronger effect = lower value; B-score at 10 µM; hit rate 0.84% among 340,000; AID 602410;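 active = B-score under library mean minus 4 SD, starting fluorescence ratio at most library mean plus 5 SD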;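 also: more negative B-score means stronger inhibition of thallium flux through KCNK3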
KCNQ1 block = blocks the human KCNQ1 potassium channel; P51787; CHO-K1 KCNQ1, FluxOR thallium flux fluorescence; stronger effect = higher value; B-score at 10 µM; hit rate 1.3% among 310,000; AID 2642;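 active = compounds whose thallium flux B-score, printed positive for inhibition, exceeds three library SD while starting fluorescence stays within three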;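 also: channel opened by potassium depolarization with thallium stimulus after 20 min compound exposure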
Kir21 block = blocks the mouse Kir2.1 inward-rectifier potassium channel; P35561; HEK293-Kir2.1, FluxOR thallium flux fluorescence; stronger effect = lower value; B-score at 10 µM; hit rate 0.85% among 310,000; AID 1672;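 active = fluorescence ratio B-score at or below minus 3 SD of library scores, with starting-brightness B-score within 2 SD, cut at about -4.2 in these data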;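 also: channel flux triggered by added potassium and thallium sulfate stimulus; B-score of peak minus minimum fluorescence over baseline after thallium stimulus; more negative B-score means stronger Kir2.1 block with less thallium influx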
hERG rescue = shields human hERG channel from block by proarrhythmic agents | hit rate 0.51% among 310,000 | CHO-hERG, FluxOR thallium flux, dofetilide IC70 present | activation (rescue from dofetilide block), less the hit threshold, % at 10 µM;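 active = activation above the mean of controls blocked by dofetilide plus 5 SD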;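 also: thallium influx through hERG after potassium depolarization seen as dye fluorescence rise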
KCNK9 block = human KCNK9 channel inhibition | hit rate 1.2% among 310,000 | HEK293 KCNK9, FluxOR thallium flux fluorescence; stronger effect = lower value | B-score at 10 µM;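 active = ratio B-score over 3 SD below the library mean, with starting fluorescence within 5 SD of its mean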;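 also: negative B-score means less thallium flux so channel inhibition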
KCNK9 inh conf = confirmation of human KCNK9 potassium channel inhibitors. hit rate 43% among 4,900. HEK293 KCNK9 cells, FluxOR thallium flux fluorescence. inhibition, % at 10 µM. shares compounds with KCNK9 block;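 active = thallium signal inhibited by more than 5 SD of the compound-free buffer control wells, on both duplicate plates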;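 also: 0% = assay buffer control wells without compound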
Kir2-1 spec = selectivity of KCNK9 modulators against mouse Kir2.1; AID 492993; Kir2.1 cells, FluxOR thallium flux fluorescence; shares compounds with KCNK9 block; hit rate 4% among 4,900; inhibition, % at 10 µM;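 active = thallium signal drop more than 5 SD beyond the mean of the no-compound control wells, seen in both duplicate plates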;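 also: signal is fluorescence rise after thallium addition divided by baseline fluorescence; plate controls were assay buffer only for no effect and full block by chlorpromazine control for full effect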
KCNK9 uninduced = non-induced cell nonspecific activity of KCNK9 modulators; shares compounds with KCNK9 block; non-induced KCNK9-HEK293, FluxOR thallium flux; inhibition, % at 10 µM; hit rate 40% among 4,900; AID 492997;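 active = thallium signal drop beyond 5 SD of the untreated control mean, on both duplicate plates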;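 also: plate controls were buffer only IC0 wells for no effect and SID17386958 at its maximal inhibitory level for full effect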
* = called active by the depositor; i = inactive; nt = no result shown; ! = not confirmed by another sample.

SMILES	KCNQ1 act	KCNK3 block	KCNQ1 block	Kir21 block	hERG rescue	KCNK9 block	KCNK9 inh conf	Kir2-1 spec	KCNK9 uninduced
CC1=CC(=O)C(C(C)=Nc2cccc(Cl)c2)C(=O)O1 (stereo not given)	nt	i	nt	nt	nt	nt	nt	nt	nt
CN(CCCN1CCOCC1)C(=O)c1cc(COc2c(F)cccc2F)on1	i	i	i	-0.97	-6	i	nt	nt	nt
O=S(=O)(c1ccccc1)N1CCN(C/C=C/c2ccccc2)CC1	i	i	i	1.5	-3	i	i	i	i
CC1CN(C(=O)c2cccc(S(=O)(=O)N3CCN(c4ccc(F)cc4)CC3)c2)CC(C)O1 (stereo not given)	i	i	i	-0.7	-8	i	nt	nt	nt
CCOC(=O)N1CCC(NC(=O)c2ccc3c(c2)N(C)C(=O)/C(=C/c2cccc(OC)c2)S3)CC1	i	i	i	-0.05	-13	i	nt	nt	nt
CCCn1nc(C(=O)N2CCc3ccccc32)c2ccccc2c1=O	nt	i	nt	nt	nt	nt	nt	nt	nt
Cc1ccccc1CN1CCN(Cc2ccccc2C(F)(F)F)CC1	i	i	i	-0.23	-14	i	i	i	i
N#Cc1ccccc1Sc1ccccc1C(=O)NCC(c1ccco1)N1CCCC1 (stereo not given)	i	i	i	-1.8	-13	i	nt	nt	nt
O=C(c1cc(F)ccc1F)C1CCCN(C(=O)c2cccs2)C1 (stereo not given)	i	i	i	-1.4	-3	i	nt	nt	nt
O=C(Nc1ccc(F)cc1)N1CCc2ccccc2C1	i	i	i	-1.1	-7	i	nt	nt	nt
CCC1=NN2C(=N)/C(=C/c3ccc(OS(=O)(=O)c4ccccc4)cc3)C(=O)N=C2S1	i	i	i	-0.99	-5	i	i	i	i
CCN(CC)CCN(C(=O)CCOc1ccccc1)c1nc2ccc(F)cc2s1	i	i	i	0.29	-19	i	nt	nt	nt
CCOc1ccccc1N1CCN(C(=O)C(Sc2ccccc2)c2ccccc2)CC1 (stereo not given)	i	i	i	0.83	-9	-12*	56%*	i	28%*
COc1cccc(C(=O)N2CCCC(Nc3ccc(C)c(C)c3)C2)c1 (stereo not given)	i	i	i	-1.1	-7	i	i	i	i
CC1(c2ccccc2)NC(=O)N(CC(=O)Nc2ccc3c(c2)OCO3)C1=O (stereo not given)	i	i	i	0.21	-10	i	nt	nt	nt
N#CC(c1ccccc1)c1ccc(C(=O)c2ccc(F)cc2)cc1 (stereo not given)	i	i	i	-0.21	-7	-9.8*	54%*	i	36%*
O=C1CCC[C@@H]2[C@@H](Cc3ccccc3)[C@H](N3CCN(c4ccccc4)CC3)C[C@@H]3CCN1[C@@H]32	nt	i	nt	nt	nt	nt	nt	nt	nt
COc1ccc(Cl)cc1Nc1nc(-c2sc(NC(=O)c3ccco3)nc2C)cs1	i	i	i	-0.61	-36	-11*	i	i	i
N#Cc1cccnc1N1CCN(C(=O)c2cccs2)CC1	i	i	i	0.85	-7	i	nt	nt	nt
O=C(c1sc2ccccc2c1Cl)N1CCN(c2ccc(F)cc2)CC1	i	i	i	0.4	-1	i	i	i	i
O=[N+]([O-])c1ccccc1/C=C/CN1CCN(Cc2ccc3c(c2)OCO3)CC1	i	i	i	1.6	-7	i	i	i	i
COc1cc(-c2nc(-c3ccccc3)c(-c3cccs3)[nH]2)cc(OC)c1O	i	i	i	-0.58	-21	-10*	51%*	i	i
Nc1ccn(CC(=O)N[C@H](CO)Cc2c[nH]c3ccccc23)c(=O)n1	nt	i	nt	nt	nt	nt	nt	nt	nt
CCCCN(C(=O)C(C)Oc1cccc(Cl)c1)c1c(N)n(CCC)c(=O)[nH]c1=O (stereo not given)	i	i	i	1.6	-8	i	nt	nt	nt
Cc1ccc(Cl)cc1NC1=C/C(=N\S(=O)(=O)c2cccs2)c2ccccc2C1=O	i	-10*!	i	0.68	-2	-8.3*	26%*	i	i
SMILES	KCNQ1 act	KCNK3 block	KCNQ1 block	Kir21 block	hERG rescue	KCNK9 block	KCNK9 inh conf	Kir2-1 spec	KCNK9 uninduced
Cc1cccc(S(=O)(=O)N2CCN(Cc3ccc4c(c3)OCO4)CC2)c1	i	i	i	-0.74	-8	i	i	i	i
COc1cc2cc(CN(Cc3cccs3)C(=S)Nc3ccc(C)cc3)c(=O)[nH]c2cc1OC	i	i	i	1.7	-13	i	nt	nt	nt
CC(C)[C@@H]1CC[C@@H](C)C[C@H]1OC(=O)C[n+]1cc(-c2ccc(Cl)cc2)n2c1CCCCC2	i	i	i	-8.1*	-26	-13*	60%*	70%*	i
N#C/C(=C/c1ccc(N2CCCCCC2)o1)c1cccc(F)c1	i	-13*	9*	-1.6	-26	-15*	74%*	i	71%*
CCN(CC)c1ccc(NC(=O)CN(C)Cc2cccs2)cc1	i	i	i	0.09	-6	i	nt	nt	nt
Cc1cc(C)n(CC(O)CN2c3ccccc3Sc3ccccc32)n1 (stereo not given)	i	i	6*	-3.9	-11	i	i	i	i
Cc1ccc(NC(=S)NCCC(c2ccccc2)c2ccccc2)c(C)c1	i	i	i	-1.8	-11	i	nt	nt	nt
COc1cccc(C(=O)COC(=O)COc2c(C)cc(C)cc2C)c1	nt	i	nt	nt	nt	nt	nt	nt	nt
CCC(C)c1ccccc1NC(=O)COC(=O)C1=NN(c2ccccc2)C(=O)CC1 (stereo not given)	nt	i	nt	nt	nt	nt	nt	nt	nt
COc1ccc(N2CCN(c3nc(-c4cccs4)nc4ccccc34)CC2)cc1	i	i	i	1.9	-17	-14*	31%*	i	28%*
CC(=O)c1cccc(NC(=O)C23CC4CC(C2)CC(n2cncn2)(C4)C3)c1	i	i	i	1.5	-8	i	nt	nt	nt
CCOC(=O)C1CN(S(=O)(=O)c2cccc(C(F)(F)F)c2)c2cc(CC(=O)OC)ccc2O1 (stereo not given)	i	i	i	1.1	-12	i	nt	nt	nt
COc1cccc(NC(=O)C(C)SCc2ccccc2)c1 (stereo not given)	i	i	i	0.21	-9	i	nt	nt	nt

Assay outcomes from PubChem.
